PMC5035373 (Diabetes Technology & Therapeutics, 2016)

Tests used:
[1] = Insulin pharmacokinetics after ID; type: in vivo, human; details: for Insulin AUC 0–1 / Insulin AUC 0–1.5 / Insulin AUC 4–6: SD; for Cmax, median / Insulin AUC (360 min), median / Tmax, median: 0.2 U/kg
Method in brief: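 Open-label randomized crossover in type 2 diabetics (30–70 y, BMI <35, HbA1c 6.5%–10%, drug-naive or metformin only). Insulin aspart 0.2 U/kg into right lower abdomen, intradermal via MicronJet or SC via pen, 4–14 days apart, fasting or pre-standard meal. Blood at −5 min, baseline, every 10 min to 2 h, then every 30 min to 6 h. Insulin measured by immunoassay; AUC, partial AUCs, AUCID/AUCSC derived.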

[2] = test system: patients with type 2 diabetes; assay: Safety and tolerability: adverse events, pain per visual analog scale; type: in vivo, human
Method in brief: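 All enrolled patients were analysed for safety. Injection-site reactions, AEs and SAEs were recorded on study days and later visits, with their relation to the intervention. Insertion pain was rated on a visual analog scale and preference was surveyed. Intradermal vs SC tolerability was compared within subjects by Wilcoxon paired test.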

[3] = ID via MicronJet needle, all patients, n = 14
[4] = ID via MicronJet needle, before standard meal test, n = 3
[5] = SC conventional needle, all patients, n = 14
[6] = SC conventional needle, before standard meal test, n = 3
[7] = SC conventional needle, fasting, n = 11

In the case of Insulin aspart, the “Insulin AUC 0–1” value ([1]; ID MicronJet, 0–1 h, fasting population n = 11, mean ± SD) was 3695.2 ± 1593.3 μU/mL/min, the “Insulin AUC 0–1.5” value ([1]; ID MicronJet, 0–1.5 h, fasting population n = 11, mean ± SD) was 4912.0 ± 2154.6 μU/mL/min and the “Insulin AUC 0–1.5” value ([1]; ID MicronJet, 0–1.5 h postinjection, overall population n = 14, mean ± SD) was 5156.3 ± 1988.7 μU/mL/min. For the same substance, the “Insulin AUC 4–6” value ([1]; ID MicronJet, 4–6 h, fasting population n = 11, mean ± SD) was 2027.3 ± 946.5 μU/mL/min, the “Insulin AUC 4–6” value ([1]; ID MicronJet, 4–6 h postinjection, overall population n = 14, mean ± SD) was 2054.4 ± 857.7 μU/mL/min and the “Cmax, median” value [1, 3] was 80 μU/mL. For the same substance, the “Insulin AUC (360 min), median” value [1, 3] was 9913.75 μU/mL/min, the “Tmax, median” value [1, 3] was 0.583 h and the “Cmax, median” value [1, 4] was 95 μU/mL. The “Insulin AUC (360 min), median” value [1, 4] was 12690 μU/mL/min, the “Tmax, median” value [1, 4] was 0.833 h and the “Cmax, median” value ([1]; ID via MicronJet needle, fasting, n = 11) was 79 μU/mL. For the same substance, the “Cmax, median” value [1, 5] was 55 μU/mL, the “Insulin AUC (360 min), median” value [1, 5] was 10936.25 μU/mL/min and the “Tmax, median” value [1, 5] was 1.46 h. For the same substance, the “Cmax, median” value [1, 6] was 68 μU/mL, the “Insulin AUC (360 min), median” value [1, 6] was 13960 μU/mL/min and the “Tmax, median” value [1, 6] was 1.17 h. The “Cmax, median” value [1, 7] was 54.5 μU/mL, the “Insulin AUC (360 min), median” value [1, 7] was 10,407.5 μU/mL/min and the “Tmax, median” value ([1]; SC via NovoPen conventional needle, fasting, n = 11, type 2 diabetes) was 1.5 h. For the same substance, the “Insulin AUC 0–1” value ([1]; SC, 0–1 h, fasting population n = 11, mean ± SD) was 2346.1 ± 609.7 μU/mL/min, the “Insulin AUC 0–1” value ([1]; SC, 0–1 h postinjection, overall population n = 14, mean ± SD, post hoc) was 2534.1 ± 737.1 μU/mL/min and the “Insulin AUC 0–1.5” value ([1]; SC, 0–1.5 h, fasting population n = 11, mean ± SD) was 3647.7 ± 904.0 μU/mL/min. For the same substance, the “Insulin AUC 0–1.5” value ([1]; SC, 0–1.5 h postinjection, overall population n = 14, mean ± SD) was 4035.4 ± 1255.9 μU/mL/min, the “Insulin AUC 4–6” value ([1]; SC, 4–6 h, fasting population n = 11, mean ± SD) was 2903.3 ± 1571.9 μU/mL/min and the “Insulin AUC 4–6” value ([1]; SC, 4–6 h postinjection, overall population n = 14, mean ± SD) was 2929.0 ± 1412.1 μU/mL/min. For the same substance, the “Subjects experiencing AEs” value ([2]; 17 patients in safety analysis, 5 AEs in total) was 3 of 17 and the “Local AEs (injection site reactions)” value ([2]; all 17 patients, ID and SC injections) was “No local AEs (injection site reactions) were reported”.
